From the RNAGym collection of RNA variant scans (doi:10.1126/science.aae0568) come the findings set out here.

Variants at the floor of the assay were thinned out.

The labels stand for the following.
B1: tRNA (parent)
chain: GUUCCGUUGGCGUAAUGGUAACGCGUCUCCCUCCUAAGGAGAAGACUGCGGGUUCGAGUCCCGUACGGAACG

In this data set the parent is B1. Description: yeast fitness relative to wild type (ratio to wild type); higher = fitter; tRNA-Arg(CCU), competitive growth, 37 C, YPD. The gist of the method: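 For this measurement, the tRNA-Arg(CCU) gene was varied by chemical synthesis at a 3% per-site mutation rate across 69 sites, and each variant was placed at the native genomic locus in Saccharomyces cerevisiae. The pooled strains went through a 24-hour competition in YPD at 37°C in six parallel replicates, with amplicons from start and end populations read by 100-nucleotide paired-end sequencing. Darwinian fitness relative to wild type followed from the change in each genotype's frequency. Genotypes needed ≥ 100 starting reads, and estimates < 0.5 were set to 0.5.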
For C5A G25A C29A C30U, the yeast fitness was determined as 0.758.

For the variant C5A U7G A14C U16G A43G U53C C62G, the yeast fitness is no more than 0.5.

As to C5A C33U, the yeast fitness is 0.603.

On to C5A C33A, for which the yeast fitness turned out to be 0.67.

Turning to C5A G10U C30U A43C A69C, the yeast fitness is no more than 0.5.

Consider C5A G17C C22U C60G C61U, for which the yeast fitness came out at 0.947.

As for C5A C33U G39C C55A G67C, the yeast fitness was no more than 0.5.

C5A C55G: the yeast fitness was determined as 0.618.

Take C5A U13A A45C: the yeast fitness is 0.576.

In the case of C5A G39C C46A C60G, the yeast fitness is no more than 0.5.

In the case of C5A U7A A21G C61G C66G, the yeast fitness is no more than 0.5.

C5A C31A: the yeast fitness was 0.971.

C5A C31U: the yeast fitness turned out to be 0.885.

Regarding C5A C31G, the yeast fitness was 0.889.

Turning to C5A G50C U64C, the yeast fitness came to 0.73.

With C5A C31U U35C C49G, the yeast fitness is no more than 0.5.

For the variant C5A G17A C55U, the yeast fitness was no more than 0.5.

In the case of C5A G17C G25A U59C, the yeast fitness is no more than 0.5.

C5A C31U C33U A42C C49U A65C: the yeast fitness was no more than 0.5.

With C5A C31G A37G A70U, the yeast fitness came out at 0.532.

For the variant C5A U8C G10A A21G A45C G56C, the yeast fitness was no more than 0.5.

For the variant C5A G23C U32G A69U, the yeast fitness is no more than 0.5.

On to C5A G9C A40G, for which the yeast fitness was no more than 0.5.

Take C5A G38U C55A: the yeast fitness was no more than 0.5.

For C5A G6C C11G U19A C49A, the yeast fitness came out at 0.571.

With C5A U7A A36C G38C C55U C62A, the yeast fitness is no more than 0.5.

As to C5A G12C G18C C30A C31G U54G, the yeast fitness worked out at 0.605.

Regarding C5A G17A C34A, the yeast fitness was no more than 0.5.

Regarding C5A G23A G39C G41C A70C, the yeast fitness is no more than 0.5.

On to C5A C49G, for which the yeast fitness came to 0.704.

C5A C49U: the yeast fitness turned out to be 0.848.

Consider C5A G39A C60U C62A, for which the yeast fitness came out at 0.557.

Regarding C5A G38A, the yeast fitness was 0.664.

For C5A G38C, the yeast fitness was determined as 0.732.

As to C5A C31G U54C, the yeast fitness is 0.588.

Regarding C5A G17C C27G, the yeast fitness was 0.57.

In the case of C5A G39A C49U, the yeast fitness worked out at 0.541.

C5A C31G A37G C62U G63C: the yeast fitness came out at 0.577.

On to C5A C31U G48C C55A A69C, for which the yeast fitness was no more than 0.5.

As for C5A U8C U13C G18A C31G C46U, the yeast fitness was no more than 0.5.

With C5A G67U, the yeast fitness came out at 0.865.

For C5A G17C A43U U59A, the yeast fitness was found to be 0.609.

For the variant C5A U7A A21G G67C, the yeast fitness worked out at 0.541.

For C5A C34G C66U, the yeast fitness was no more than 0.5.

Regarding C5A U7C A65C, the yeast fitness was no more than 0.5.

On to C5A G17A A40G C46A, for which the yeast fitness was no more than 0.5.

With C5A U7C A36G, the yeast fitness was no more than 0.5.

Regarding C5A U13A C30U A45C, the yeast fitness is no more than 0.5.

Consider C5A C46U U59C, for which the yeast fitness is 0.728.

On to C5A C34U, for which the yeast fitness came out at 0.786.

Regarding C5A C34G C49G U64C, the yeast fitness is no more than 0.5.

On to C5A C31U A70G, for which the yeast fitness was determined as 0.614.

C5A G63A: the yeast fitness was 0.683.

In the case of C5A G63U, the yeast fitness was determined as 0.722.

On to C5A C34G A65C, for which the yeast fitness is no more than 0.5.

C5A U8C C27U A40G C49U C55G: the yeast fitness was no more than 0.5.

Regarding C5A C33G C49U C61G A69C, the yeast fitness was no more than 0.5.

Consider C5A G52C, for which the yeast fitness turned out to be 0.567.

As for C5A G52A, the yeast fitness was determined as 0.641.

C5A C61G: the yeast fitness was 0.609.

Turning to C5A G9C A36U G50A U59G, the yeast fitness was found to be 0.542.

With C5A G23C G41C G50C, the yeast fitness is no more than 0.5.

C5A G17A A40U: the yeast fitness was no more than 0.5.

For the variant C5A G23A C24U A36C, the yeast fitness is no more than 0.5.

In the case of C5A C34U C49A G52A, the yeast fitness is no more than 0.5.

On to C5A U8G A37U G51A G52C U59C, for which the yeast fitness stood at 0.639.

In the case of C5A G41A A57C C62A, the yeast fitness is 0.54.

As to C5A G50C, the yeast fitness turned out to be 0.626.

C5A G17C A57C: the yeast fitness came to 0.551.

Turning to C5A G17C A43U, the yeast fitness turned out to be 0.543.

In the case of C5A G17A A36G A70G, the yeast fitness was no more than 0.5.

With C5A U7A G39A C60U C62A, the yeast fitness is no more than 0.5.

Consider C5A G6C A15G A40G, for which the yeast fitness is no more than 0.5.

Take C5A G10A A21C C24A A65C: the yeast fitness is no more than 0.5.

As to C5A C33G C34A A40C G67A, the yeast fitness is no more than 0.5.

Consider C5A G6A U16A A45G G50A, for which the yeast fitness was no more than 0.5.

For C5A C33U A43U C49G G50C C61U C66U, the yeast fitness was no more than 0.5.

With C5A C60A, the yeast fitness is 0.651.

Regarding C5A U13C C29U G56C, the yeast fitness is no more than 0.5.

Regarding C5A G12A G48A C61U, the yeast fitness is no more than 0.5.

On to C5A G18A G52A C55G, for which the yeast fitness came to 0.526.

In the case of C5A C31U A37C, the yeast fitness amounted to 0.561.

On to C5A C60G C66G A69G, for which the yeast fitness was no more than 0.5.

Take C5A C33U C46G: the yeast fitness was no more than 0.5.

With C5A C33U C46A, the yeast fitness is no more than 0.5.

Consider C5A C34U G41C A69G, for which the yeast fitness was no more than 0.5.

Turning to C5A C34U C55A, the yeast fitness is no more than 0.5.

C5A G38A U47C: the yeast fitness came out at 0.599.

Turning to C5A C55U A65G, the yeast fitness came to 0.583.

As to C5A C31U A69U, the yeast fitness worked out at 0.786.

As to C5A G17A G44C, the yeast fitness was found to be 0.532.

In the case of C5A G41C, the yeast fitness is 0.779.

Turning to C5A G17C G39C, the yeast fitness is no more than 0.5.

For the variant C5A C46U, the yeast fitness was 0.997.

In the case of C5A C46G, the yeast fitness is 0.719.

For the variant C5A U13C C29U C55U G56A, the yeast fitness is no more than 0.5.

For C5A C31A C55A C61A G63A G67U, the yeast fitness was no more than 0.5.

On to C5A C55A A69C, for which the yeast fitness is no more than 0.5.

For C5A C61G A70G, the yeast fitness is 0.585.

Take C5A C31A C55A C61A G63A: the yeast fitness worked out at 0.671.

Take C5A G6C A15G A40G G67A: the yeast fitness was no more than 0.5.

C5A U7A G25C C46U: the yeast fitness was no more than 0.5.

Consider C5A G39A, for which the yeast fitness came to 0.83.

With C5A C31A C49U, the yeast fitness was no more than 0.5.

In the case of C5A U8C, the yeast fitness was 0.929.

On to C5A G10A U35C C49A, for which the yeast fitness was no more than 0.5.

Take C5A C31G G56C G58C: the yeast fitness was no more than 0.5.

C5A G9C A36U U54A C55U: the yeast fitness is no more than 0.5.

For C5A G41A A42C G50C A70G, the yeast fitness was 0.502.

On to C5A C60U A65C, for which the yeast fitness was no more than 0.5.

Take C5A G18C G50A: the yeast fitness is no more than 0.5.

As to C5A U8C A21G, the yeast fitness came out at 0.53.

For the variant C5A C31A A37C C46U, the yeast fitness is no more than 0.5.

C5A G17A C46A C55G: the yeast fitness is no more than 0.5.

C5A C46G C49A G67C: the yeast fitness is no more than 0.5.

With C5A G17U A69C A70G, the yeast fitness was no more than 0.5.

As to C5A G10C C22U A43G G58C C66G, the yeast fitness was no more than 0.5.

On to C5A G51C G63C A65C, for which the yeast fitness is no more than 0.5.

Regarding C5A G23C G50C, the yeast fitness was no more than 0.5.

Turning to C5A G18A, the yeast fitness stood at 0.818.

On to C5A G9A G41A U53C U64A, for which the yeast fitness is no more than 0.5.

C5A C34G C46U A70U: the yeast fitness was no more than 0.5.

For C5A U13A U35A U59C A70U, the yeast fitness was determined as 0.58.

With C5A G12A U35C G44A G48C C55G A69U, the yeast fitness is no more than 0.5.

Regarding C5A G58C A70C, the yeast fitness amounted to 0.644.

On to C5A U13A U32C U35A U59C A70U, for which the yeast fitness was 0.547.

As for C5A U13C C27A U28G G67U, the yeast fitness was no more than 0.5.

On to C5A G41A G56C A65C, for which the yeast fitness was no more than 0.5.

For C5A G41A A57G, the yeast fitness came out at 0.545.

For C5A G51A, the yeast fitness was 0.71.

As to C5A G6C G63A, the yeast fitness is no more than 0.5.

As for C5A C31G C55A, the yeast fitness was no more than 0.5.

Regarding C5A C31A A40C A43U A65G C66G, the yeast fitness is no more than 0.5.

Turning to C5A C33U A36G, the yeast fitness was 0.532.

As for C5A G12A A37G A43C C55G G68A, the yeast fitness was no more than 0.5.

Turning to C5A G48C G51C U53A, the yeast fitness is no more than 0.5.

Consider C5A G12C C34U, for which the yeast fitness was no more than 0.5.

As for C5A G9C G38C G63C C66U, the yeast fitness was no more than 0.5.

As for C5A G48C, the yeast fitness came to 0.953.

As for C5A G48C A57G, the yeast fitness was 0.557.

On to C5A G48C A57U, for which the yeast fitness was no more than 0.5.

As to C5A C34G C49G A65G, the yeast fitness is no more than 0.5.

On to C5A U7C U19A G38C A42G, for which the yeast fitness was no more than 0.5.

Take C5A U7C U32A G52C C55U C66U: the yeast fitness was no more than 0.5.

Consider C5A C34U U35A C49A U54A, for which the yeast fitness came to 0.661.

Take C5A C46U C49U: the yeast fitness is 0.809.

With C5A C31G G63U, the yeast fitness is no more than 0.5.

On to C5A G17C G18C G58A U59G, for which the yeast fitness worked out at 0.535.

For the variant C5A G18A G52C, the yeast fitness was no more than 0.5.

With C5A C33U C46G C66G G67A A69C, the yeast fitness was no more than 0.5.

For the variant C5A C33A A40C G41A U59A U64A C66G, the yeast fitness was found to be 0.584.

For the variant C5A U13A A20G A42C U59C, the yeast fitness is no more than 0.5.

For C5A U13A C27G A37G, the yeast fitness was no more than 0.5.

Regarding C5A G39A G44A, the yeast fitness turned out to be 0.62.

With C5A G51A C61A, the yeast fitness is no more than 0.5.

Take C5A C33A G38A A45C G52A U54G G67A: the yeast fitness was no more than 0.5.

Take C5A C49A G68C: the yeast fitness was 0.536.

C5A U8C C30G C31G A65C: the yeast fitness is no more than 0.5.

As for C5A G58U, the yeast fitness is 0.946.

For the variant C5A G23C C61G C62U C66U, the yeast fitness was no more than 0.5.

For the variant C5A G12C G18C C30A C31G U54G A65G, the yeast fitness was no more than 0.5.

As to C5A G10C U26C G52C, the yeast fitness is no more than 0.5.

For C5A G18C U19A C27A C33A C61G A70G, the yeast fitness is no more than 0.5.

Consider C5A C46G C49U, for which the yeast fitness worked out at 0.727.

For the variant C5A U8A C46G, the yeast fitness is no more than 0.5.

In the case of C5A G6C C30G A42G, the yeast fitness is 0.606.

Take C5A G39C C60G C62A: the yeast fitness was no more than 0.5.
